Assay results reported in ChEMBL document CHEMBL1821673, “Development of β-amino alcohol derivatives that inhibit Toll-like receptor 4 mediated inflammatory response as potential antiseptics” (J Med Chem, 2011).
Activity calls are given as the source filed them. The calls are words filed in the database; no cut-off is given here.

Tests used:
Toll-like receptor 4 [1] = target: T1, Toll-like receptor 4 (Mus musculus, UniProt Q9QUK6); experiment: Inhibition of LPS-induced TLR4 activation in mouse RAW264.7 cells assessed as reduction in NO production after 18 to 24 hrs; assay type: cell-based
T1 sequence (Q9QUK6 whole entry): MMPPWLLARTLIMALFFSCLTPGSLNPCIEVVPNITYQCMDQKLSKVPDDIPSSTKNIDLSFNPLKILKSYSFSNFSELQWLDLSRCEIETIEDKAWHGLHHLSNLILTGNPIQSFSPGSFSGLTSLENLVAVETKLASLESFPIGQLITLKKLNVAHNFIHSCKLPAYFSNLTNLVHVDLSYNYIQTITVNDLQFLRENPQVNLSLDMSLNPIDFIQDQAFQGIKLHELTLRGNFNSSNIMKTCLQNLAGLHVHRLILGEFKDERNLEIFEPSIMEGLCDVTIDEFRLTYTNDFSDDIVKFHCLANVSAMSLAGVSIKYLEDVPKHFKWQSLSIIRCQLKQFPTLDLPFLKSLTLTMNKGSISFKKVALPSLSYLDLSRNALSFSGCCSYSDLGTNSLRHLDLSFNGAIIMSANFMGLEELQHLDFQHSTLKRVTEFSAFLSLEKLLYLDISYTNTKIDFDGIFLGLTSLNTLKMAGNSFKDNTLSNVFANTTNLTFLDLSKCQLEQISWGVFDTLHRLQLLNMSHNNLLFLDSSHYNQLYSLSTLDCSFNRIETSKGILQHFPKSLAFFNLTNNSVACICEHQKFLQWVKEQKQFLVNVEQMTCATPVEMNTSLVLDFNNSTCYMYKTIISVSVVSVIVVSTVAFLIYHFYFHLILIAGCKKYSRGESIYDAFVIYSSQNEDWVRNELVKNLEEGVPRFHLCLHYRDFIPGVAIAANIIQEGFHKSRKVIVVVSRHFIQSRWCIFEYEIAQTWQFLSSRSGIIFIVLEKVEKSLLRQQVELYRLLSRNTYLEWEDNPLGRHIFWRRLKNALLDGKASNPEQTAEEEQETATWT
Method in brief: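 RAW264.7 cells, 100,000 per well, grown 24 h in RPMI with 10% FBS, then switched to unsupplemented RPMI. LPS and compound added together, 18–24 h at 37 °C. Medium nitrite measured with 2,3-diaminonaphthalene (ex 365/em 450 nm) against a nitrite standard curve. Quadruplicate; IC50 by a modified Kou-type method.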

Blood = experiment: Cytotoxicity against human whole blood assessed as hemolysis at 1 mM; assay type: tissue-based; conditions: 1000 µM
Method in brief: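 Human whole blood anticoagulated with lepirudin, exposed to compound at up to 1 mM; hemolysis checked.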

Toll-like receptor 4 [2] = target: T2, Toll-like receptor 4 (Homo sapiens, UniProt O00206); experiment: Inhibition of LPS-induced TLR4 activation in human whole blood assessed as inhibition of IL-6 release preincubated for 5 to 10 mins
T2 sequence (O00206 whole entry): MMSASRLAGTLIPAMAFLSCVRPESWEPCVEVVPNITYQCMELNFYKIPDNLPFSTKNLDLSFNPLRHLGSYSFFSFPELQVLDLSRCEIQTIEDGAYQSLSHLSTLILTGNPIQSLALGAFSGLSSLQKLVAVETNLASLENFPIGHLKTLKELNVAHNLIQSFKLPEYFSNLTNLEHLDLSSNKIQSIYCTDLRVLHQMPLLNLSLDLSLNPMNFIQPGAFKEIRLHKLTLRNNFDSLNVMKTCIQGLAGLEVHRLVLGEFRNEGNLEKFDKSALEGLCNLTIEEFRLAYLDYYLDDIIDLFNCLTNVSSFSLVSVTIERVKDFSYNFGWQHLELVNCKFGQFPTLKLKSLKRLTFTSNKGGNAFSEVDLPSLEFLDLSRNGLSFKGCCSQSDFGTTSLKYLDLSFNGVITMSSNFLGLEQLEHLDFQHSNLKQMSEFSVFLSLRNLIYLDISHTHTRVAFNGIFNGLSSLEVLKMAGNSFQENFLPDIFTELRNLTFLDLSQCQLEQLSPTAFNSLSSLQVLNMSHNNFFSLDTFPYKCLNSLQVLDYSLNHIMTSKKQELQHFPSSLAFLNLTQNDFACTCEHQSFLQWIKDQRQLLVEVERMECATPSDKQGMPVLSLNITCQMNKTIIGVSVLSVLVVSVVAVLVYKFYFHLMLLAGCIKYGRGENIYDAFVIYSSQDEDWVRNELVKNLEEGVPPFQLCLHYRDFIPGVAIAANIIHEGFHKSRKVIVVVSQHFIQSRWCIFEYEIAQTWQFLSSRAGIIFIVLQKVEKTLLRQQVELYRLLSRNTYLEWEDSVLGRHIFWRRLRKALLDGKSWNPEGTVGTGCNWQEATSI
Method in brief: (§1)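 Fresh human blood anticoagulated with lepirudin, preincubated with compound 5–10 min at 37 °C, then stimulated with 100 ng/mL ultrapure E. coli 0111:B4 LPS, rotating 2 h at 37 °C. Stopped with EDTA 10 mM final; plasma TNF-α, IL-8 and IL-6 measured by singleplex Bio-plex, expressed as % of LPS without inhibitor. n = 3 or 9, paired two-sided t-test.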

Toll-like receptor 4 [3] = target: T2, Toll-like receptor 4; experiment: Inhibition of LPS-induced TLR4 activation in human whole blood assessed as inhibition of TNFalpha release preincubated for 5 to 10 mins; method in brief: as §1
Toll-like receptor 4 [4] = target: T2, Toll-like receptor 4; experiment: Inhibition of LPS-induced TLR4 activation in human whole blood assessed as inhibition of IL-8 release preincubated for 5 to 10 mins; method in brief: as §1
Toll-like receptor 4 [5] = target: T2, Toll-like receptor 4; experiment: Inhibition of LPS-induced TLR4 activation in human whole blood assessed as inhibition of IL-6 release at 250 uM preincubated for 5 to 10 mins; method in brief: as §1
Toll-like receptor 4 [6] = target: T2, Toll-like receptor 4; experiment: Inhibition of LPS-induced TLR4 activation in human whole blood assessed as inhibition of IL-8 release at 500 uM preincubated for 5 to 10 mins; method in brief: as §1
Toll-like receptor 4 [7] = target: T2, Toll-like receptor 4; experiment: Inhibition of LPS-induced TLR4 activation in human whole blood assessed as inhibition of IL-6 release at 500 uM preincubated for 5 to 10 mins; method in brief: as §1
Toll-like receptor 4 [8] = target: T2, Toll-like receptor 4; experiment: Inhibition of LPS-induced TLR4 activation in human whole blood assessed as inhibition of TNFalpha release at 500 uM preincubated for 5 to 10 mins; method in brief: as §1
[9] = target: Discoidin domain-containing receptor 2 (Homo sapiens) (UniProt Q16832); experiment: Inhibition of DDR2 at 16 uM by luciferase fragment complementation assay
Discoidin domain-containing receptor 2 (Homo sapiens), sequence (Q16832 whole entry, the tested form may be a part): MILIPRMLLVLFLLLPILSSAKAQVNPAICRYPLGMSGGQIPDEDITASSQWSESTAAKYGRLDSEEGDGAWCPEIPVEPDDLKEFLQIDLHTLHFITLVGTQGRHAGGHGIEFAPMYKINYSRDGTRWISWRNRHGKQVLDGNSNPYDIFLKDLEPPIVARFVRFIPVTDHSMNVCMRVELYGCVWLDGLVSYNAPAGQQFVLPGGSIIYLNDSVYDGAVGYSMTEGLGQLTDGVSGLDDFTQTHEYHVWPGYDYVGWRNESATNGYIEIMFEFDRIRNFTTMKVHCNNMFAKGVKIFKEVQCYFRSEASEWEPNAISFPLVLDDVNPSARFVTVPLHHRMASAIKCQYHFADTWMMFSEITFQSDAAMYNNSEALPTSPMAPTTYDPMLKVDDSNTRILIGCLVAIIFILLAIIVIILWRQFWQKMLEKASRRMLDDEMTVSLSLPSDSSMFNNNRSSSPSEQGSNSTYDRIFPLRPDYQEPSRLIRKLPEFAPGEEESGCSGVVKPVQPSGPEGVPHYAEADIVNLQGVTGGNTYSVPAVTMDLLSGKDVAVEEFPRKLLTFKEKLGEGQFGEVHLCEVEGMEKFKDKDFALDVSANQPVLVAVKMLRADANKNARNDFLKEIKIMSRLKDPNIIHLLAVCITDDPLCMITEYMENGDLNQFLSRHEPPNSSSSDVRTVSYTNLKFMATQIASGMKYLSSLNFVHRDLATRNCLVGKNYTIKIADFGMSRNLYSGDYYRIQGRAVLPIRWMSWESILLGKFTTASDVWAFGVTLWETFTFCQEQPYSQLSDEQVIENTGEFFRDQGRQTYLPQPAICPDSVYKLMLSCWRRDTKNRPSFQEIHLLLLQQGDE

[10] = target: Hepatocyte growth factor receptor (Homo sapiens) (UniProt P08581); experiment: Inhibition of MET at 16 uM by luciferase fragment complementation assay
[11] = target: RAC-alpha serine/threonine-protein kinase (Homo sapiens) (UniProt P31749); experiment: Inhibition of AKT1 at 16 uM by luciferase fragment complementation assay
[12] = target: Serine/threonine-protein kinase pim-1 (Homo sapiens) (UniProt P11309); experiment: Inhibition of PIM1 at 16 uM by luciferase fragment complementation assay
Serine/threonine-protein kinase pim-1 (Homo sapiens), sequence (P11309 whole entry, looked up, the tested form may be a part): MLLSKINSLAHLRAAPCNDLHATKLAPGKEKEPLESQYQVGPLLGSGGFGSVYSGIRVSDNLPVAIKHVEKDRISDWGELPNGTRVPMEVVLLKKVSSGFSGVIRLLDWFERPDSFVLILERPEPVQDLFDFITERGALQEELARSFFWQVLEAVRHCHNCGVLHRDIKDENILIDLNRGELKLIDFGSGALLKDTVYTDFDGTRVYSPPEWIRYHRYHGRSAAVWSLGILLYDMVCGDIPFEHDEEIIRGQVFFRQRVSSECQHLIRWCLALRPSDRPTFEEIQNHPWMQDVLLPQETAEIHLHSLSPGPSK

[13] = target: Calcium/calmodulin-dependent protein kinase type 1 (Homo sapiens) (UniProt Q14012); experiment: Inhibition of CAMK1 at 16 uM by luciferase fragment complementation assay
[14] = target: Serine/threonine-protein kinase PAK 1 (Homo sapiens) (UniProt Q13153); experiment: Inhibition of PAK1 at 16 uM by luciferase fragment complementation assay
[15] = target: Proto-oncogene tyrosine-protein kinase Src (Homo sapiens) (UniProt P12931); experiment: Inhibition of SRC at 16 uM by luciferase fragment complementation assay
[16] = target: Glycogen synthase kinase-3 alpha (Homo sapiens) (UniProt P49840); experiment: Inhibition of GSK3alpha at 16 uM by luciferase fragment complementation assay
Glycogen synthase kinase-3 alpha (Homo sapiens), sequence (P49840 2-483 limits assumed): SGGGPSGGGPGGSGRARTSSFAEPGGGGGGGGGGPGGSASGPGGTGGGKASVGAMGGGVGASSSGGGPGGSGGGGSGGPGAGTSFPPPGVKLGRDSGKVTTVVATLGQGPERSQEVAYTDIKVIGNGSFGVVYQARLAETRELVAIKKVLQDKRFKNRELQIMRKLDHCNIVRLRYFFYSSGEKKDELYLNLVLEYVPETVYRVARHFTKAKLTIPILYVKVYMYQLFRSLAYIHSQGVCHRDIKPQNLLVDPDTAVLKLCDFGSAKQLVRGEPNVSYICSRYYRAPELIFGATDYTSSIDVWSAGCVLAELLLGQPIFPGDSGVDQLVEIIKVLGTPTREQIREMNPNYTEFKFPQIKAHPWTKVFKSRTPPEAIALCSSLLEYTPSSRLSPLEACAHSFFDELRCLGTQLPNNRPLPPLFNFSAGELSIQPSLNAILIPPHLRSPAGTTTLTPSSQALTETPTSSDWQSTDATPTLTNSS

[17] = target: Mitogen-activated protein kinase 1 (Homo sapiens) (UniProt P28482); experiment: Inhibition of […] at 16 uM by luciferase fragment complementation assay
Mitogen-activated protein kinase 1 (Homo sapiens), sequence (P28482 whole entry, the tested form may be a part): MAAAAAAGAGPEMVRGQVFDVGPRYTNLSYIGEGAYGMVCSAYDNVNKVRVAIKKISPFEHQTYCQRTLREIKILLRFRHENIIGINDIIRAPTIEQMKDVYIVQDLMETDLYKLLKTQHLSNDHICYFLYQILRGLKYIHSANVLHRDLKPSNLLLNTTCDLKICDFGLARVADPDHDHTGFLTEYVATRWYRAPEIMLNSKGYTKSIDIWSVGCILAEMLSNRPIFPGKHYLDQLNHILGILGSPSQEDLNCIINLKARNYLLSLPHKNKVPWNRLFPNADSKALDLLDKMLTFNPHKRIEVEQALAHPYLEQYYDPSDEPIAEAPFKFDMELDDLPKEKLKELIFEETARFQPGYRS

[18] = target: Protein kinase C gamma type (Homo sapiens) (UniProt P05129); experiment: Inhibition of PKCgamma at 16 uM by luciferase fragment complementation assay
[19] = target: Serine/threonine-protein kinase PLK4 (Homo sapiens) (UniProt O00444); experiment: Inhibition of PLK4 at 16 uM by luciferase fragment complementation assay
Serine/threonine-protein kinase PLK4 (Homo sapiens), sequence (O00444 whole entry, the tested form may be a part): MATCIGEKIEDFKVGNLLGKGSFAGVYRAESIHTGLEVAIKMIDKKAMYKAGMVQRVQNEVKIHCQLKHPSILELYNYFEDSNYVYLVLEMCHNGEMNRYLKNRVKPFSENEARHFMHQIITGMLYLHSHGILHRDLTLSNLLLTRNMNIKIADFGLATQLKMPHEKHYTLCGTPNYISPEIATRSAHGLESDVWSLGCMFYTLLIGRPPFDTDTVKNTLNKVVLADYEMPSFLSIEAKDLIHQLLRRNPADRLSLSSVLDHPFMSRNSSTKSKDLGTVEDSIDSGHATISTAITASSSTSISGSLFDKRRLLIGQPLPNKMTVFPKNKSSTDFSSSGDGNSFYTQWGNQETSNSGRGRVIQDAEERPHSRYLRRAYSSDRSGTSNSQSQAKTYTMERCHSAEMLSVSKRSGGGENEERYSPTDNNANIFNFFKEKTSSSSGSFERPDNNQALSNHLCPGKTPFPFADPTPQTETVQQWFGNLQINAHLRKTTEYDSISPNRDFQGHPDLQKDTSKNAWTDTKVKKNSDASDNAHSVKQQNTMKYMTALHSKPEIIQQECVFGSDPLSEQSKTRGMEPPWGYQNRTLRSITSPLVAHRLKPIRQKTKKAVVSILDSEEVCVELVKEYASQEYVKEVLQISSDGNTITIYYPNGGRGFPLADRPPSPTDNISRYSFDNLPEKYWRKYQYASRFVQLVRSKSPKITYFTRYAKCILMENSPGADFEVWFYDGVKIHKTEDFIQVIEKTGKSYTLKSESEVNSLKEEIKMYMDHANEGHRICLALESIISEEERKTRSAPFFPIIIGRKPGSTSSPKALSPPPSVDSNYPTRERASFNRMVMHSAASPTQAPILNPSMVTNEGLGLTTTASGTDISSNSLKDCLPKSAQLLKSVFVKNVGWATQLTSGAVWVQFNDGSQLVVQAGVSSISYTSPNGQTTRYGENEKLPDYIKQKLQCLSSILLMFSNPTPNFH

[20] = target: Platelet-derived growth factor receptor beta (Homo sapiens) (UniProt P09619); experiment: Inhibition of PDGFRB at 16 uM by luciferase fragment complementation assay
Platelet-derived growth factor receptor beta (Homo sapiens), sequence (P09619 whole entry, the tested form may be a part): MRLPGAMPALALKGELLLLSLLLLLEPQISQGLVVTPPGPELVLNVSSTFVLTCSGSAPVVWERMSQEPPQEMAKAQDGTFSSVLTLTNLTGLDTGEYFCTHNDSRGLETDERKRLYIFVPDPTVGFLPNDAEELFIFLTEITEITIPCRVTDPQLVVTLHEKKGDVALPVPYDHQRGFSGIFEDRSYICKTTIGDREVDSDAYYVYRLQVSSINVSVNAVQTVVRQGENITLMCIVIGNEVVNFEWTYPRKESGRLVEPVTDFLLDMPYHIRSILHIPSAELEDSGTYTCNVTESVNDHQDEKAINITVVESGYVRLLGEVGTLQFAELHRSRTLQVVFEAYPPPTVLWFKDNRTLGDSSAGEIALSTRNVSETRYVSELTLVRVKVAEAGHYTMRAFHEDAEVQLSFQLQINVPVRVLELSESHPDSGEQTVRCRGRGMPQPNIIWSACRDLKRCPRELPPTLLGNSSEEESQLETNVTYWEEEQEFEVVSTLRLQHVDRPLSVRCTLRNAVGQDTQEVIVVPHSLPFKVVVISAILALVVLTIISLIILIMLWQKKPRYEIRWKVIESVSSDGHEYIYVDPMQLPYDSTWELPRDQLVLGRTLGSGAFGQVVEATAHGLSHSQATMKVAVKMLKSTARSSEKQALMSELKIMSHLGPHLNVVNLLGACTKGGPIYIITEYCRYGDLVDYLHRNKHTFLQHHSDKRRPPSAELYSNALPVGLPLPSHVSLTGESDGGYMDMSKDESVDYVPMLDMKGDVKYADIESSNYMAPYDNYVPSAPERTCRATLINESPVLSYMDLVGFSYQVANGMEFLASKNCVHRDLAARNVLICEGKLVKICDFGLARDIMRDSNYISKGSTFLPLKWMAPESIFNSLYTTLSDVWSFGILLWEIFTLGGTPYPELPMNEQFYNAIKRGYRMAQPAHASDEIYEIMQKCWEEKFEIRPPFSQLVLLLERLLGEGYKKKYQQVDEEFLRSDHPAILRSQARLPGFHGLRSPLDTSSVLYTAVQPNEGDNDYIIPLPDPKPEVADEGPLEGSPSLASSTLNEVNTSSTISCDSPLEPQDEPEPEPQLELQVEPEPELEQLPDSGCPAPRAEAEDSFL

| Structure (SMILES) | IC50 (Toll-like receptor 4 [1]) [µM] | Activity (Blood) | other results |
| --- | --- | --- | --- |
| Cc1nn(Cc2ccccc2Cl)c(C)c1CN(C)C[C@H](O)COc1ccc(Cl)cc1 | 15.6 | Non-toxic | – |
| CCOc1ccc(OC[C@H](O)CN(C)Cc2c(C)nn(Cc3ccccc3Cl)c2C)cc1 | 24.8 | Non-toxic | – |
| CCOc1ccc(OC[C@@H](O)CN(C)Cc2c(C)nn(Cc3ccccc3Cl)c2C)cc1 | 24.3 | Non-toxic | – |
| Cc1nn(Cc2ccccc2Cl)c(C)c1CN(C)C[C@@H](O)COc1ccc(Cl)cc1 | 15.5 | Non-toxic | – |
| Cc1nn(Cc2ccccc2)c(C)c1CN(C)CC(O)COc1ccccc1 (racemic) | > 100 | Non-toxic | inhibition (Toll-like receptor 4 [2]): Dose-dependent effect; inhibition (Toll-like receptor 4 [3]): Dose-dependent effect; inhibition (Toll-like receptor 4 [4]): Dose-dependent effect; inhibition (Toll-like receptor 4 [5]): inactive; inhibition (Toll-like receptor 4 [6]): Active; inhibition (Toll-like receptor 4 [7]): Active; inhibition (Toll-like receptor 4 [8]): Active |
| Cc1nn(Cc2ccccc2Cl)c(C)c1CN(C)CC(O)COc1ccccc1 (racemic) | 64.3 | Non-toxic | – |
| COCCc1ccc(OCC(O)CN(C)Cc2c(C)nn(Cc3ccccc3Cl)c2C)cc1 (racemic) | 57.3 | Non-toxic | – |
| COc1ccccc1OCC(O)CN(C)Cc1c(C)nn(Cc2ccccc2Cl)c1C (racemic) | 92.5 | Non-toxic | – |
| CCOc1ccc(OCC(O)CN(C)Cc2c(C)nn(Cc3ccccc3)c2C)cc1 (racemic) | 51.8 | Non-toxic | – |
| CCOc1ccc(OCC(O)CN(C)Cc2c(C)nn(Cc3ccccc3C)c2C)cc1 (racemic) | 47.7 | Non-toxic | – |
| CCOc1ccc(OCC(O)CN(C)Cc2c(C)nn(Cc3ccccc3OC)c2C)cc1 (racemic) | > 100 | Non-toxic | – |
| CCOc1ccc(OCC(O)CN(C)Cc2c(C)nn(Cc3ccc(OC)cc3)c2C)cc1 (racemic) | 67.6 | Non-toxic | – |
| CCOc1ccc(OCC(O)CN(C)Cc2c(C)nn(Cc3ccccc3F)c2C)cc1 (racemic) | 47.7 | Non-toxic | – |
| CCOc1ccc(OCC(CN(C)Cc2c(C)nn(Cc3ccccc3Cl)c2C)OC)cc1 (racemic) | 19.8 | – | – |
| CCOc1ccc(OCC(O)CN(C)Cc2c(C)nn(Cc3cccc(Cl)c3)c2C)cc1 (racemic) | 16.5 | Non-toxic | – |
| CCOc1ccc(OCC(O)CN(C)Cc2c(C)nn(Cc3ccc(Cl)c(Cl)c3)c2C)cc1 (racemic) | 21.8 | Non-toxic | – |
| C=Cc1ccccc1Cn1nc(C)c(CN(C)CC(O)COc2ccc(OCC)cc2)c1C (racemic) | 24.7 | Non-toxic | – |
| CCOc1ccc(OCC(O)CN(C)Cc2c(C)nn(Cc3ccccc3C(F)(F)F)c2C)cc1 (racemic) | 32.1 | Non-toxic | – |
| C=CCOc1ccc(OCC(O)CN(C)Cc2c(C)nn(Cc3ccccc3C=C)c2C)cc1 (racemic) | 23.1 | Non-toxic | – |
| C=CCOc1ccc(OCC(O)CN(C)Cc2c(C)nn(Cc3ccccc3Cl)c2C)cc1 (racemic) | 44.6 | Non-toxic | – |
| Cc1nn(Cc2ccccc2Cl)c(C)c1CN(C)CC(O)COc1ccc(Cl)cc1 (racemic) | 16.1 | Non-toxic | inhibition [9]: ≤ 27%; inhibition [10]: ≤ 27%; inhibition [11]: ≤ 27%; inhibition [12]: ≤ 27%; inhibition [13]: ≤ 27%; inhibition [14]: ≤ 27%; inhibition [15]: ≤ 27%; inhibition [16]: ≤ 27%; inhibition [17]: ≤ 27%; inhibition [18]: ≤ 27%; inhibition [19]: ≤ 27%; inhibition [20]: ≤ 27% |
| Cc1nn(Cc2ccccc2Cl)c(C)c1CN(C)CC(O)COc1ccc(Cl)c(Cl)c1 (racemic) | 20.1 | Non-toxic | – |
| C=Cc1ccccc1Cn1nc(C)c(CN(C)CC(O)COc2ccc(Cl)cc2)c1C (racemic) | 23.2 | Non-toxic | – |
| Cc1nn(Cc2ccccc2C(F)(F)F)c(C)c1CN(C)CC(O)COc1ccc(C(F)(F)F)cc1 (racemic) | 27.3 | Non-toxic | – |
| Cc1nn(Cc2ccccc2Cl)c(C)c1CN(C)CC(O)COc1ccc(C(F)(F)F)cc1 (racemic) | 23.7 | Non-toxic | – |
| Cc1nn(Cc2ccccc2Cl)c(C)c1CN(C)CC(O)COc1ccc(C#N)cc1 (racemic) | 52.7 | Non-toxic | – |
